Measurements of several laboratories.
Values after ≈ are worked out from the molar mass of the structure shown.

O=C(O[C@@H]1O[C@@H]2COC(=O)c3cc(O)c(O)c(O)c3-c3c(cc(O)c(O)c3O)C(=O)O[C@H]([C@H]1O)[C@@H]2O)c1cc(O)c(O)c(O)c1  MBC (Streptococcus gordonii; microbial killing, broth dilution): 800 µg/mL
C[C@@H](O)[C@H]1C(=O)N2C(C(=O)O)=C(SCCN=CN)C[C@H]12  MIC (Acinetobacter baumannii; microbial growth, broth dilution; ATCCBAA1605): > 64 µg/mL
Cc1n[nH]c2ccc3nc(-c4ccc(C(=O)NCCN(C)C)cc4)c4c(c3c12)CCCC4  GI50 (G-361; cell growth or viability; 72 h): 3.49 µM
O=C1C(=Nc2ccccc2I)c2ccccc2N1Cc1ccc([N+](=O)[O-])cc1  IC50 (B16; cell growth or viability, MTT; 48 h): 0.27 µM
CO/N=C(\C(=O)N[C@@H]1C(=O)N2C(C(=O)O)=CCS[C@H]12)c1csc(N)n1  MIC (Acinetobacter baumannii; microbial growth, broth dilution; ATCC19606): 16 µg/mL (≈ 41.7 µM)
CNC(C)C1CCC(N)C(OC2C(N)CC(N)C(OC3OCC(C)(O)C(NC)C3O)C2O)O1 (stereo not shown)  MBC (Acinetobacter baumannii; microbial killing, broth dilution; ATCC19606; 24 h): 32 mM
O=C1O[C@H]2[C@@H]3OC(=O)c4cc(O)c(O)c(O)c4-c4c(O)c(O)c5oc(=O)c6c(c(O)c(O)c7oc(=O)c4c5c76)-c4c(cc(O)c(O)c4O)C(=O)OC[C@H]3OC(O)[C@@H]2OC(=O)c2cc(O)c(O)c(O)c2-c2c1cc(O)c(O)c2O (mixture of isomers)  inhibition zone (Streptococcus gordonii; microbial growth, disc diffusion; 500 µg/disc): 14.2 mm
O=C1C(=Nc2cccc(Cl)c2)c2ccccc2N1Cc1ccc([N+](=O)[O-])cc1  IC50 (B16; cell growth or viability, MTT; 48 h): 0.55 µM
C[C@@H]1O[C@@H](OC[C@H]2O[C@@H](Oc3c(-c4ccc(O)c(O)c4)oc4cc(O)cc(O)c4c3=O)[C@H](O)[C@@H](O)[C@@H]2O)[C@H](O)[C@H](O)[C@H]1O  MBC (Streptococcus gordonii; microbial killing, broth dilution): 400 µg/mL
CN(C)[C@@H]1C(O)=C(C(N)=O)C(=O)[C@@]2(O)C(O)=C3C(=O)c4c(O)cccc4[C@@](C)(O)[C@H]3C[C@@H]12  MIC (Acinetobacter baumannii; microbial growth, broth dilution; ATCCBAA1605): > 64 µg/mL
O=c1oc2c(O)c(O)cc3c(=O)oc4c(O)c(O)cc1c4c23  MBC (Streptococcus gordonii; microbial killing, broth dilution): 400 µg/mL
O=C1Nc2ccccc2C1=Nc1ccccc1Br  IC50 (B16; cell growth or viability, MTT; 48 h): > 100 µM
O=C1OC[C@H]2OC(O)[C@H](O)[C@@H](O)[C@@H]2OC(=O)c2cc(O)c(O)c(O)c2-c2c(O)c(O)c3oc(=O)c4c(c(O)c(O)c5oc(=O)c2c3c54)-c2c1cc(O)c(O)c2O (mixture of isomers)  MBC (Streptococcus gordonii; microbial killing, broth dilution): 400 µg/mL
CC(C)c1cccc(C(C)C)c1N=C1C(=O)N(Cc2cccc(Cl)c2)c2ccccc21  IC50 (B16; cell growth or viability, MTT; 48 h): 40.9 µM
CC[C@H]1OC(=O)[C@H](C)[C@@H](O[C@H]2C[C@@](C)(OC)[C@@H](O)[C@H](C)O2)[C@H](C)[C@@H](O[C@@H]2O[C@H](C)C[C@H](N(C)C)[C@H]2O)[C@](C)(O)C[C@@H](C)CN(C)[C@H](C)[C@@H](O)[C@]1(C)O  MIC (Acinetobacter baumannii; microbial growth, broth dilution; ATCC19606): 1 µg/mL (≈ 1.34 µM)
CCCCCCC#Cc1cncc(-c2nnc(SCc3cc([N+](=O)[O-])cc([N+](=O)[O-])c3)n2CCCN)c1  MIC (Acinetobacter baumannii; microbial growth, broth dilution; ATCC17978): 32 µg/mL (≈ 61.1 µM)
Cc1cccc(N=C2C(=O)N(Cc3ccc(Br)cc3)c3ccccc32)c1  IC50 (B16; cell growth or viability, MTT; 48 h): 6.87 µM
Oc1cc(O)c2c(c1)O[C@H](c1cc(O)c(O)c(O)c1)[C@@H](O)C2  MBC (Streptococcus gordonii; microbial killing, broth dilution): 100 µg/mL
CC1(C)S[C@@H]2[C@H](NC(=O)[C@H](N)c3ccc(O)cc3)C(=O)N2[C@H]1C(=O)O  MIC (Acinetobacter baumannii; microbial growth, broth dilution; ATCC19606): > 64 µg/mL
O=C1C(=Nc2ccc(Cl)cc2)c2ccccc2N1Cc1ccc([N+](=O)[O-])cc1  IC50 (B16; cell growth or viability, MTT; 48 h): 0.58 µM
O=c1cc(OCc2cc(-c3ccccc3)no2)c2ccccc2o1  IC50 (Z-138; cell growth or viability, MTS; 72 h): > 100 µM
CCC(C(=O)N1C(=O)C(=Nc2ccc(Cl)cc2Br)c2ccccc21)c1ccccc1 (stereo not shown)  IC50 (B16; cell growth or viability, MTT; 48 h): 27.1 µM
Cc1n[nH]c2ccc3nc(-c4ccc(C(=O)NCCN(C)C)cc4)c4c(c3c12)CCCCC4  GI50 (G-361; cell growth or viability; 72 h): > 10 µM
C[C@H]1[C@H](NC(=O)/C(=N\OC(C)(C)C(=O)O)c2csc(N)n2)C(=O)N1S(=O)(=O)O  MIC (Acinetobacter baumannii; microbial growth, broth dilution; ATCC19606): 16 µg/mL (≈ 36.7 µM)
O=C1C(=Nc2ccc(Cl)cc2)c2ccccc2N1Cc1cccc(Cl)c1  IC50 (B16; cell growth or viability, MTT; 48 h): 1.56 µM
